Measured values reported in paper PMC9054070 (RSC Advances, 2020).
“And” between values parts separate entries of the source, which are not always exact repeats. Equal values may be shown once. Read-outs that look alike come from different tables or passages of the source.

Tests used:
HepG2 cell line = experiment: Cytotoxic screening using MTT assay, HepG2; type: cell-based; details: Homo sapiens, HepG2, 48 h, read-out: IC50 (μM) HepG2
MCF-7 cell line = experiment: Cytotoxic screening using MTT assay, MCF-7; type: cell-based
Outline: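 MTT cytotoxicity read-out on MCF-7 cells; IC50 from a sigmoidal log-concentration curve; 5-fluorouracil run alongside as reference drug.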

normal cell line GMSC = experiment: Cytotoxic screening using MTT assay, normal cell line GMSC; type: cell-based; details: read-out: IC50 (μM) GMSC
[1] = tested on: Ehrlich Ascites Carcinoma (EAC); experiment: In vivo anti-tumor activity in EAC-bearing mice; details: for percentage MST ratio (T/C%) / percentage increase in life span (ILS%): compared to EAC control; for percentage cell growth inhibition (CGI%) / tumor volume / total tumor cell count / packed cell volume (PCV%): day 18; for tumor volume: EAC control 19.5 mL; for total tumor cell count: EAC control 19.9; for packed cell volume (PCV%): EAC control 36.72%
[2] = Homo sapiens, MCF7, 48 h, read-out: IC50 (μM) MCF-7, MTT assay, 48 h treatment
[3] = read-out: IC50 (μM) MCF-7, MTT assay, 48 h treatment

Question: With `O=c1[nH]ncc2c1[nH]c1ccccc12` [Compound 2, 3,5-Dihydro-4H-pyridazino[4,5-b]indol-4-one] as the compound, how does the IC50 (HepG2 cell line) read?
Answer: 22.8 µM

Question: What about the IC50 (MCF-7 cell line; [2]) of the same compound?
Answer: 9.43 µM

Question: With `N#CCCn1ncc2c3ccccc3n(CCC#N)c2c1=O` [Compound 3, 3,3′-(4-oxo-3H-pyridazino[4,5-b]indole-3,5(4H)-diyl)dipropanenitrile] as the compound, how does the IC50 (HepG2 cell line) read?
Answer: > 50 µM

Question: What does the source list for `C=CCn1c2ccccc2c2cn[nH]c(=O)c21` [Compound 5, 5-Allyl-3,5-dihydro-4H-pyridazino[4,5-b]indol-4-one]?
Answer: IC50 (normal cell line GMSC; 48 h): > 50 µM; IC50 (HepG2 cell line): > 50 µM; IC50 (MCF-7 cell line; [2]): > 50 µM

Question: How did the “percentage MST ratio (T/C%)” value ([1]; EAC-bearing mice) turn out when `O=c1[nH]cc(F)c(=O)[nH]1` [Compound 5-FU, reference compound] was run?
Answer: 166%

Question: What about the “percentage increase in life span (ILS%)” value ([1]; EAC-bearing mice) of the same compound?
Answer: 66%

Question: And the “percentage cell growth inhibition (CGI%)” value ([1]; ascetic peritoneal fluid)?
Answer: 38.67%

Question: What about the tumor volume ([1]; ascetic peritoneal fluid) of the same compound?
Answer: 12.6 mL

Question: What about the “total tumor cell count” value ([1]; ascetic peritoneal fluid) of the same compound?
Answer: 12.2 × 10^7 cells per mL

Question: And the “packed cell volume (PCV%)” value ([1]; ascetic peritoneal fluid)?
Answer: 23.78%

Question: And the IC50 (normal cell line GMSC; MTT assay, 48 h treatment, normal cell line)?
Answer: > 50 µM

Question: What about the IC50 (MCF-7 cell line; [3]) of the same compound?
Answer: 6.98 µM

Question: Which IC50 (normal cell line GMSC; 48 h) does the source give for `O=c1[nH]ncc2c3ccccc3n(Cc3ccccc3)c12` [Compound 6, 5-Benzyl-3,5-dihydro-4H-pyridazino[4,5-b]indol-4-one] here?
Answer: > 50 µM

Question: What about the IC50 (MCF-7 cell line; [2]) of the same compound?
Answer: 29.5 µM

Question: Which IC50 (MCF-7 cell line; [2]) does the source give for `C=CCn1ncc2c3ccccc3n(CC=C)c2c1=O` [Compound 8, 3,5-Diallyl-3,5-dihydro-4H-pyridazino[4,5-b]indol-4-one] here?
Answer: 17 µM

Question: Which IC50 (MCF-7 cell line; [2]) does the source give for `O=c1c2c(cnn1Cc1ccccc1)c1ccccc1n2Cc1ccccc1` [Compound 9, 3,5-Dibenzyl-3,5-dihydro-4H-pyridazino[4,5-b]indol-4-one] here?
Answer: > 50 µM

Question: What does the source list for `CCOC(=O)Cn1c2ccccc2c2cn[nH]c(=O)c21` [Compound 10, Ethyl 2-(4-oxo-3,4-dihydro-5H-pyridazino[4,5-b]indol-5-yl)acetate]?
Answer: IC50 (normal cell line GMSC; 48 h): > 50 µM; IC50 (HepG2 cell line): 36.7 µM; IC50 (MCF-7 cell line; [2]): 12.4 µM

Question: How did the IC50 (normal cell line GMSC; 48 h) turn out when `CCOC(=O)Cn1ncc2c3ccccc3n(CC(=O)OCC)c2c1=O` [Compound 11, Diethyl 2,2′-(4-oxo-3H-pyridazino[4,5-b]indole-3,5(4H)-diyl)diacetate] was run?
Answer: > 50 µM

Question: And the IC50 (HepG2 cell line)?
Answer: 18.8 µM

Question: And the IC50 (MCF-7 cell line; [2])?
Answer: 9.07 µM

Question: With `NNC(=O)Cn1c2ccccc2c2cn[nH]c(=O)c21` [Compound 12, 2-(4-Oxo-3,4-dihydro-5H-pyridazino[4,5-b]indol-5-yl)acetohydrazide] as the compound, how does the “percentage MST ratio (T/C%)” value ([1]; EAC-bearing mice) read?
Answer: 172%

Question: And the “percentage increase in life span (ILS%)” value ([1]; EAC-bearing mice)?
Answer: 72%

Question: And the “percentage increase in body weight (IBW%)” value ([1]; EAC-bearing mice, untreated EAC control 43.65%)?
Answer: 19.27% and 15.56%

Question: What about the “percentage cell growth inhibition (CGI%)” value ([1]; ascetic peritoneal fluid) of the same compound?
Answer: 50.74%

Question: And the “percentage of viable cells” value ([1]; ascetic peritoneal fluid, day 18, trypan blue exclusion, EAC control 91.9%)?
Answer: 59.6%

Question: What about the tumor volume ([1]; ascetic peritoneal fluid) of the same compound?
Answer: 11.9 mL

Question: And the “total tumor cell count” value ([1]; ascetic peritoneal fluid)?
Answer: 9.8 × 10^7 cells per mL

Question: What about the “packed cell volume (PCV%)” value ([1]; ascetic peritoneal fluid) of the same compound?
Answer: 19.32%

Question: What about the IC50 (normal cell line GMSC; 48 h) of the same compound?
Answer: > 50 µM

Question: What about the IC50 (HepG2 cell line) of the same compound?
Answer: 12.8 µM

Question: What about the IC50 (MCF-7 cell line; [2]) of the same compound?
Answer: 4.24 µM

Question: And the IC50 (MCF-7 cell line; [3])?
Answer: 4.25 µM
